Laboratory results reported in ChEMBL document CHEMBL1156167 (Bioorg Med Chem Lett, 2010).
Calls of active or inactive are those of the source. No cut-off for these calls is given here.

Assays:
[1] = biological target: T1, Sphingosine 1-phosphate receptor 1 (Homo sapiens, UniProt P21453); assay: Agonist activity at human S1P1 receptor expressed in HEK293T cells assessed as stimulation of gamma-[35S]GTP binding after 30 mins by scintillation counting
[2] = biological target: T2, Sphingosine 1-phosphate receptor 3 (Homo sapiens, UniProt Q99500); assay: Agonist activity at human S1P3 receptor expressed in HEK293T cells assessed as stimulation of gamma-[35S]GTP binding after 30 mins by scintillation counting
T2 sequence (Q99500 whole entry): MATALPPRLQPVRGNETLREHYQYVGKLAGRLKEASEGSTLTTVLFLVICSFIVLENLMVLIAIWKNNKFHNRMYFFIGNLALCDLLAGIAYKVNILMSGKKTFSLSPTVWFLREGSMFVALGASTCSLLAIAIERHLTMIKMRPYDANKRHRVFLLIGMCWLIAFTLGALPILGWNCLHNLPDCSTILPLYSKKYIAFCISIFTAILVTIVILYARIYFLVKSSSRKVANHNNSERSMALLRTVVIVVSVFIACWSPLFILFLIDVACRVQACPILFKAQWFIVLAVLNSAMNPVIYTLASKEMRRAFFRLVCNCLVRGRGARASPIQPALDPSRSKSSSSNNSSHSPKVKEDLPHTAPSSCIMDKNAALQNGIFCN

Homo sapiens [3] = species on record: Homo sapiens; assay: Selectivity ratio of EC50 for human S1P3 receptor to EC50 for human S1P1 receptor by gamma-[35S]GTP binding assay; assay type: functional
Homo sapiens [4] = species on record: Homo sapiens; assay: Selectivity ratio of IC50 for human S1P3 receptor to IC50 for human S1P1 receptor by [33P]sphingosine-1-phosphate displacement assay
Mus musculus [5] = assay: Metabolic stability in C57BL/6 mouse assessed as alcohol pro-drug to phosphate drug conversion at 10 mg/kg, po after 6 hrs; assay type: ADME, organism-based; parameters: dose 10 mg/kg, route oral; conditions: in vivo
Summary of the method: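 Alcohol pro-drug dosed orally to mouse at 10 mg/kg. At 6 h, the amount converted in vivo to the phosphate was determined and expressed as percent conversion of alcohol to phosphate.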

[6] = biological target: T2, Sphingosine 1-phosphate receptor 3; assay: Displacement of [33P]sphingosine-1-phosphate from human S1P3 receptor expressed in HEK293T cells after 60 mins by scintillation counting; assay type: cell-based, HEK-293T
[7] = biological target: T1, Sphingosine 1-phosphate receptor 1; assay: Displacement of [33P]sphingosine-1-phosphate from human S1P1 receptor expressed in HEK293T cells after 60 mins by scintillation counting; assay type: cell-based, HEK-293T
[8] = biological target: T3, Sphingosine 1-phosphate receptor 4 (Homo sapiens, UniProt O95977); assay: Displacement of [33P]sphingosine-1-phosphate from human S1P4 receptor expressed in HEK293T cells after 60 mins by scintillation counting; assay type: cell-based, HEK-293T
T3 sequence (O95977 whole entry): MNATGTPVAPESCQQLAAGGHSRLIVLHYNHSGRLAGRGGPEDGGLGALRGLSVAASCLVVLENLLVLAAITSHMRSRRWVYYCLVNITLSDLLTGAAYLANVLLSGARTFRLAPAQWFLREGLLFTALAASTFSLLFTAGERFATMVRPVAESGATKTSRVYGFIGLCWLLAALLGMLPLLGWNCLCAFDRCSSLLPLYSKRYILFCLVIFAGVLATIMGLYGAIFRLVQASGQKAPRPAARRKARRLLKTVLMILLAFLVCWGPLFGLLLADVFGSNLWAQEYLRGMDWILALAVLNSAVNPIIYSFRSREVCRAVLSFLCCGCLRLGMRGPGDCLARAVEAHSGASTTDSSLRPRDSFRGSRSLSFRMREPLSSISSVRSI

[9] = biological target: Sphingosine 1-phosphate receptor 5 (Homo sapiens, UniProt Q9H228); assay: Displacement of [33P]sphingosine-1-phosphate from human S1P5 receptor expressed in HEK293T cells after 60 mins by scintillation counting; assay type: cell-based, HEK-293T
Sphingosine 1-phosphate receptor 5, sequence (Q9H228 whole entry): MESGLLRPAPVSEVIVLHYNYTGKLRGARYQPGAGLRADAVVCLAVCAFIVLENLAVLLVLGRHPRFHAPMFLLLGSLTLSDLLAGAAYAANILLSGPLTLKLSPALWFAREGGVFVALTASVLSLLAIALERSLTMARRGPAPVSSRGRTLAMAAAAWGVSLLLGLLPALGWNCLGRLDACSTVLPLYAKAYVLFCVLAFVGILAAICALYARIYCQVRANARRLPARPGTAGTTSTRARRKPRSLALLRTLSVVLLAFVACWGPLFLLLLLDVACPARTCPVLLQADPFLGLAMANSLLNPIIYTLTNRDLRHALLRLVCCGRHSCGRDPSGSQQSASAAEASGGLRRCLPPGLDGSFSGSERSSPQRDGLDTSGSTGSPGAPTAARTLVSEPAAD

[10] = biological target: T1, Sphingosine 1-phosphate receptor 1; assay: Ratio of compound IC50 to PPI-4667-P IC50 for human S1P1 receptor expressed in HEK293T cells; assay type: cell-based; conditions: HEK-293T
Mus musculus [11] = assay: Immunomodulatory activity in C57BL/6 mouse assessed as induction of lymphopenia at 10 mg/kg, po after 6 hrs by complete blood count analysis; assay type: functional
Summary of the method: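 Pro-drug alcohol given to mouse as a single oral dose of 10 mg/kg. Redistribution of circulating lymphocytes was measured 6 h post-dose and reported as percent lymphopenia.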

Mus musculus [12] = assay: Immunomodulatory activity in C57BL/6 mouse assessed as induction of lymphopenia at 0.3 to 10 mg/kg, po after 6 hrs by complete blood count analysis; assay type: functional, organism-based
Summary of the method: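 Mouse given a single oral dose of the pro-drug alcohol at 0.3, 1.0, 3.0 or 10.0 mg/kg alongside a vehicle group. Circulating lymphocyte redistribution was measured 6 h post-dose and expressed as lymphopenia relative to vehicle.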

T1 sequence (P21453 whole entry): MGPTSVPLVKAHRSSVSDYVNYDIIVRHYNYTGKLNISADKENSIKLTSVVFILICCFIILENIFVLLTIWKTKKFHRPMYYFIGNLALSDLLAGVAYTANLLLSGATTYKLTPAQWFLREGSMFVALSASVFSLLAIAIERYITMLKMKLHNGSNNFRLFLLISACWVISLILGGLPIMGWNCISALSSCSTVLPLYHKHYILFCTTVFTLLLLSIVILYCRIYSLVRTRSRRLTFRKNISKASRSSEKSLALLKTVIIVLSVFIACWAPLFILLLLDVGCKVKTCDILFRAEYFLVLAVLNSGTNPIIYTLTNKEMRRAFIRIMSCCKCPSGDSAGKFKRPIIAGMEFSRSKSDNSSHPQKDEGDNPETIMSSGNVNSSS

Row | Structure (SMILES) | EC50 [1] [nM] | EC50 [2] [nM] | Ratio IC50 (Homo sapiens [4]) | IC50 [6] [nM] | IC50 [7] [nM] | also measured
1 | C[C@](N)(COP(=O)(O)O)c1nc(-c2ccc(OCc3ccc(-c4ccccc4)cc3)cc2)c[nH]1 | 2.2 | 54.8 | 19 |  |  | Ratio EC50 (Homo sapiens [3]): 25
2 | C[C@](N)(CO)C(=O)Nc1ccc(OCCc2ccc(-c3ccccc3)cc2)cc1 |  |  |  |  |  | Activity (Mus musculus [5]): 14%
3 | C[C@](N)(COP(=O)(O)O)C(=O)Nc1ccc(OCCc2ccc(-c3ccccc3)cc2)c(C(F)(F)F)c1 | 1.44 | > 3000 | 18800 | 4500 | 0.24 | IC50 [8]: 3.4 nM; Ratio EC50 (Homo sapiens [3]): > 2080; IC50 [9]: 87.2 nM
4 | C[C@](N)(COP(=O)(O)O)C(=O)Nc1ccc(OCCc2ccc(-c3ccccc3)cc2)c(C#N)c1 |  |  | 588 | 2000 | 3.4 | Ratio IC50 [10]: 3
5 | C[C@](N)(COP(=O)(O)O)C(=O)Nc1ccc(OCCc2ccc(-c3ccccc3)cc2)c(Br)c1 |  |  | 769 | 1000 | 1.3 | 
6 | C[C@](N)(COP(=O)(O)O)C(=O)Nc1ccc(OCCc2ccc(-c3ccccc3)cc2)c(C(=O)O)c1 |  |  |  | > 10000 | > 10000 | 
7 | C[C@](N)(CO)C(=O)Nc1ccc(C(=O)CCc2ccc(-c3ccccc3)cc2)cc1 |  |  |  |  |  | Activity (Mus musculus [11]): 84%; Activity (Mus musculus [5]): 40%
8 | C[C@](N)(COP(=O)(O)O)C(=O)Nc1ccc(OCCc2ccc(-c3ccccc3)cc2)c(C(N)=O)c1 |  |  |  | > 1000 | 150 | 
9 | C[C@](N)(CO)c1nc(-c2ccc(OCc3ccc(-c4ccccc4)cc3)c(C(F)(F)F)c2)c[nH]1 |  |  |  |  |  | Activity (Mus musculus [12]): Active
10 | Cc1cc(NC(=O)[C@@](C)(N)COP(=O)(O)O)ccc1OCCc1ccc(-c2ccccc2)cc1 |  |  | 542 | 3250 | 6 | 
11 | C[C@](N)(CO)C(=O)Nc1ccc(SCCc2ccc(-c3ccccc3)cc2)cc1 |  |  |  |  |  | Activity (Mus musculus [11]): 21%
12 | C[C@](N)(CO)C(=O)Nc1ccc(C(=O)NCc2ccc(-c3ccccc3)cc2)cc1 |  |  |  |  |  | Activity (Mus musculus [11]): 32%
13 | CCCCCCCCCCCCC/C=C/[C@@H](O)[C@@H](N)COP(=O)(O)O | 5.6 | 2.4 |  | 0.92 | 0.78 | IC50 [8]: 1.04 nM

Continued, in another order:

Row | EC50 [1] [nM] | EC50 [2] [nM] | Ratio IC50 (Homo sapiens [4]) | IC50 [6] [nM] | IC50 [7] [nM] | Structure (SMILES) | also measured
14 | 1.62 | > 3000 | 8700 | 2000 | 0.23 | C[C@](N)(COP(=O)(O)O)c1nc(-c2ccc(OCc3ccc(-c4ccccc4)cc3)c(C(F)(F)F)c2)c[nH]1 | IC50 [8]: 4.4 nM; Ratio EC50 (Homo sapiens [3]): > 1850; Activity (Mus musculus [11]): 85%; IC50 [9]: 9.6 nM; Activity (Mus musculus [5]): 70.1%
15 | 22.4 | > 3000 | > 10000 | > 100000 | 9.4 | C[C@](N)(COP(=O)(O)O)c1nc(-c2ccc(OCCc3ccc(-c4ccccc4)cc3)c(C(F)(F)F)c2)c[nH]1 | IC50 [8]: 6.5 nM; Ratio EC50 (Homo sapiens [3]): > 134; Activity (Mus musculus [11]): 64%; IC50 [9]: 184 nM; Activity (Mus musculus [5]): 6.8%
16 | 18.3 | > 3000 | 917 | 3800 | 4.14 | C[C@](N)(COP(=O)(O)O)C(=O)Nc1ccc(C(=O)CCc2ccc(-c3ccccc3)cc2)cc1 | IC50 [8]: 13.1 nM; Ratio EC50 (Homo sapiens [3]): > 164; IC50 [9]: 1360 nM
17 |  |  | 109 | 700 | 6.4 | C[C@](N)(COP(=O)(O)O)C(=O)Nc1ccc(OCCc2ccc(-c3ccccc3)cc2)cc1C(F)(F)F | 
18 |  |  |  | > 1000 | 500 | CNC(=O)c1cc(NC(=O)[C@@](C)(N)COP(=O)(O)O)ccc1OCCc1ccc(-c2ccccc2)cc1 | 
19 |  |  | > 476 | > 10000 | 21 | COC(=O)c1cc(NC(=O)[C@@](C)(N)COP(=O)(O)O)ccc1OCCc1ccc(-c2ccccc2)cc1 | 
20 |  |  | 356 | 285 | 0.8 | C[C@](N)(COP(=O)(O)O)C(=O)Nc1ccc(OCCc2ccc(-c3ccccc3)cc2)c(Cl)c1 | 
21 | 0.52 | 120 | 190 |  |  | C[C@](N)(COP(=O)(O)O)C(=O)Nc1ccc(OCCc2ccc(-c3ccccc3)cc2)cc1 | IC50 [8]: 10.3 nM; Ratio EC50 (Homo sapiens [3]): 231; IC50 [9]: 43.6 nM
